Source: PubChem (several laboratories)
In the library only some 2.9% were active in any assay of this set; here they are far more common.
NS3 helicase inh: HCV NS3 helicase inhibition. NS3 helicase DNA unwinding, Cy5 molecular beacon fluorescence. inhibition, % at 10.9 µM. AID 1800. 290,000 compounds, 0.56% hits;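 active = inhibition above the mean of all tested compounds plus 3 SD, set per campaign, cut at about 35% in these data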;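 note: 0% = DMSO wells and 100% = thioflavine S control wells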
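Test system: hepatitis C virus NS3 helicase domain fragment enzyme. Also added: annealed dual-labelled DNA beacon duplex, ATP-started. Timing: 60 min unwinding reaction at 25 °C after ATP addition. Technique: Cy5 fluorescence. Measure: % inhibition of unwinding.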
ABHD5-PLIN5 inh: inhibitors of human ABHD5-perilipin-5 interaction; Split G. princeps luciferase complementation, luminescence, 4 h; inhibition, % at 4 µM; 360,000 compounds, 0.78% hits;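 active = inhibition above the mean inhibition across every tested compound plus 3 SD, cut at about 22% in these data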;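 note: 0% = DMSO only wells and the 100% control is not disclosed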
A3G deaminase: APOBEC3G (human) deaminase inhibition. AID 493012. recombinant A3G, ssDNA deamination FAM/TAMRA fluorescence. 330,000 compounds, 0.28% hits. inhibition, % at 20 µM;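 active = inhibition of at least 40% at 20 µM, with no more than 30% in the related APOBEC3A deaminase screen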;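 note: plate controls were DMSO wells with A3G for no effect and wells lacking A3G enzyme for full effect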
Target sequence (Q9HC16 whole entry, looked up): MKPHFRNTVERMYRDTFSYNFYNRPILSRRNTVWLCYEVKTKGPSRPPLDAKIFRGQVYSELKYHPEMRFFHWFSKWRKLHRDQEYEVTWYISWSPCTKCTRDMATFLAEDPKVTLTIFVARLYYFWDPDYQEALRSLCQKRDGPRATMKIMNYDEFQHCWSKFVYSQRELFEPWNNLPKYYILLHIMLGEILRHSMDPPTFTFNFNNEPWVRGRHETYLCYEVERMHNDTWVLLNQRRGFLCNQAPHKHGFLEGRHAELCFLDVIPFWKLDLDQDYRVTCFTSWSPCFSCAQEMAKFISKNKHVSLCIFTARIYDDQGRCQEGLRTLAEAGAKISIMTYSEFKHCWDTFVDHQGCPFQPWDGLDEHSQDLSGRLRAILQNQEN
core dimer inh: HCV core protein dimerization inhibition; TR-FRET GST/Flag-core106 dimerization, 1536-well; inhibition, % at 5 µM; 300,000 compounds, 0.33% hits; AID 1899;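 active = inhibition above the mean of all tested compounds plus 3 SD, set per screening campaign, cut at about 45% in these data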
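System: GST/Flag-tagged HCV core106 proteins. Incubation: compound-protein-antibody incubation 4 h at 22.5 °C. Technique: HTRF with 340 nm excitation, 617/671 nm emission. Medium: KF-containing HEPES buffer, pH 7.45, DTT, CHAPS, BSA. Read-out: inhibition (%) from 671 over 617 nm ratio. Also added: Eu(K)-anti-GST 90 ng/mL plus XL665-anti-Flag 1 µg/mL.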
A3A deaminase: inhibitors of human APOBEC3A DNA deaminase; 330,000 compounds, 0.41% hits; inhibition, % at 20 µM; AID 493011; recombinant A3A, FAM/TAMRA ssDNA deamination fluorescence;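 active = at least 40% inhibition at 20 µM here, with at most 30% in a related deaminase screen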;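 note: plate controls were A3A with DMSO for no effect and wells lacking A3A enzyme for full effect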
Target sequence (P31941 whole entry, looked up): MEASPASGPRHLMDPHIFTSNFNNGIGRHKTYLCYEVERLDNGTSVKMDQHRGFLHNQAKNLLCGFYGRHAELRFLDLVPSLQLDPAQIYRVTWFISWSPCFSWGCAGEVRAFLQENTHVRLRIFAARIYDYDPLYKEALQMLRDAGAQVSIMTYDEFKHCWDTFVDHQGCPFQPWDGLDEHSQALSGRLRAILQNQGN
PRMT1 FP inh: PRMT1 (human) inhibition, primary screen; Q99873; recombinant PRMT1, activity-based probe fluorescence polarization; inhibition, % at 2.79 µM; 370,000 compounds, 1.3% hits;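 active = inhibition above about 21% made by adding two undisclosed values, limit read from the data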
NS3 helicase cf: confirmation of Hepatitis C virus NS3 helicase inhibitors; 1,600 compounds, 31% hits; shares compounds with NS3 helicase inh; NS3 helicase DNA unwinding, Cy5 molecular beacon fluorescence; inhibition, % at 10.9 µM; AID 1943;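 active = inhibition above the mean of all tested compounds plus 3 SD, cutoff set per campaign, cut at about 36% in these data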
FID counter trip: counter-screen for HCV NS3 helicase inhibitors: DNA intercalator displacement; shares compounds with NS3 helicase inh; DNA fluorescent intercalator displacement, fluorescence; inhibition, % at 7.9 µM; 1,600 compounds, 4% hits; AID 1945; in the data active = inhibition above about 37%;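 note: 0% = vehicle and 100% = reference compound; higher means more displacement of ethidium bromide from the DNA hairpin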
DNA FID DR: displaces fluorescent intercalator from DNA, HCV helicase counter-screen; shares compounds with NS3 helicase inh; 120 tested, under 10 active; fluorescent intercalator displacement from DNA, fluorescence; IC50, µM; call rule not given here
* = called active by the depositor.

`CCOC(=O)C1=C(C)N=c2s/c(=C/c3ccccc3)c(=O)n2C1c1ccc(OC)c(OC)c1` (stereo not drawn) gave NS3 helicase inh -6, ABHD5-PLIN5 inh -3, A3G deaminase -5, core dimer inh 3, A3A deaminase -2 and PRMT1 FP inh -1.
`CCOc1cc(/C=C2/C(=O)NN(c3cccc(Cl)c3)C2=O)ccc1O` gave NS3 helicase inh 37*, ABHD5-PLIN5 inh -2, A3G deaminase -1, core dimer inh 13, A3A deaminase -3, PRMT1 FP inh 18, NS3 helicase cf 64* and FID counter trip -4.
Screening Cc1c(Br)c(O)c(Br)c(O)c1/C=N/n1c(-c2ccccc2)n[nH]c1=S returned NS3 helicase inh 36*, ABHD5-PLIN5 inh -7, A3G deaminase 32, core dimer inh -12, A3A deaminase -2, NS3 helicase cf 70* and FID counter trip -4.
COc1ccc(-c2cnc(SCC(=O)Nc3cc(C)on3)n2Cc2ccco2)cc1 was read as NS3 helicase inh -2, ABHD5-PLIN5 inh 0, A3G deaminase -5, core dimer inh 10, A3A deaminase -2 and PRMT1 FP inh 3.
Screening CN(C)c1ccc(-c2csc(C(C)(O)c3ccccc3)n2)cc1 (stereo not drawn) returned ABHD5-PLIN5 inh 0 and PRMT1 FP inh -1.
`COc1ccccc1C(=O)NCCC(=O)NNC(=O)c1ccccc1O` gave ABHD5-PLIN5 inh 13, A3G deaminase -4, core dimer inh -1, A3A deaminase -2 and PRMT1 FP inh 9.
For O=C1S/C(=C\c2ccc(N3CCOCC3)o2)C(=O)N1Cc1ccc(F)cc1 the results were NS3 helicase inh 5, ABHD5-PLIN5 inh 17, A3G deaminase -2, core dimer inh -4 and A3A deaminase -7.
For COc1ccc(CCNC(=O)COC(=O)/C=C/c2cc(OC)c(OC)c(OC)c2)cc1OC the results were NS3 helicase inh 43*, ABHD5-PLIN5 inh 4, A3G deaminase -6, core dimer inh -3, A3A deaminase 2, PRMT1 FP inh -2, NS3 helicase cf -15 and FID counter trip -41.
Screening CC1(C(=O)NS(=O)(=O)c2ccc3c(c2)CCO3)CCN1C(=O)C1(c2ccc(Cl)cc2)CCC1 (stereo not drawn) returned ABHD5-PLIN5 inh -10 and PRMT1 FP inh 1.
`N#C/C(=C\c1ccc(OCc2ccc(C(=O)O)cc2)cc1)C(=O)NCc1ccccc1` gave NS3 helicase inh 39*, ABHD5-PLIN5 inh 2, A3G deaminase -12, core dimer inh 23, A3A deaminase -2, PRMT1 FP inh 1, NS3 helicase cf 70*, FID counter trip -27 and DNA FID DR >79.
For O=C(CSc1ccccc1)NC1=NCCS1 the results were NS3 helicase inh 0, ABHD5-PLIN5 inh -2, A3G deaminase 0, core dimer inh -8, A3A deaminase 2 and PRMT1 FP inh 1.
For CN(C)c1ccc(C(=O)C=Cc2ccc([N+](=O)[O-])cc2)cc1 the results were ABHD5-PLIN5 inh 3 and PRMT1 FP inh 3.
COc1cc(OC)c(C=CC(=O)c2ccccc2O)c(OC)c1 was read as ABHD5-PLIN5 inh -7 and PRMT1 FP inh 3.
CSc1ccc(/C=C/C(=O)c2ccc(NC(=O)Cc3ccccc3)cc2)cc1 was read as NS3 helicase inh -8, ABHD5-PLIN5 inh 2, A3G deaminase -1, core dimer inh -3, A3A deaminase 1 and PRMT1 FP inh 0.
Screening CCOC(=O)C1C(=O)NC(C(=O)OCC)(C(=O)OCC)C1C(C)CC (stereo not drawn) returned ABHD5-PLIN5 inh 4 and PRMT1 FP inh 0.
Screening Cc1ccc(C(=O)C2=C(O)C(=O)N(Cc3ccco3)C2c2cccc(Br)c2)o1 (stereo not drawn) returned NS3 helicase inh 101*, ABHD5-PLIN5 inh -9, A3G deaminase -5, core dimer inh 21, A3A deaminase -2, PRMT1 FP inh 2, NS3 helicase cf 92* and FID counter trip -33.
Screening Cc1cc(C2C(C#N)=C(N)OC3=C2C(=O)CCC3)c(C)s1 (stereo not drawn) returned NS3 helicase inh 2, ABHD5-PLIN5 inh 0, A3G deaminase 3, core dimer inh -3, A3A deaminase -2 and PRMT1 FP inh -2.
For CC(C)OC(=O)/C(=C/c1ccco1)c1ccccc1 the results were NS3 helicase inh 61*, ABHD5-PLIN5 inh 10, A3G deaminase -9, core dimer inh 2, A3A deaminase -1, PRMT1 FP inh -2, NS3 helicase cf -19 and FID counter trip -9.
For COc1cc(C(=O)Nc2ccncc2)c([N+](=O)[O-])cc1OC the results were NS3 helicase inh 14, ABHD5-PLIN5 inh -6, A3G deaminase -4, core dimer inh -3, A3A deaminase -3 and PRMT1 FP inh -1.
`CCN(CC(=O)Nc1c(F)cccc1F)C(=O)/C=C/c1ccc(Br)s1` gave ABHD5-PLIN5 inh 2, A3G deaminase -13, core dimer inh 2, A3A deaminase -3 and PRMT1 FP inh -3.
Screening CC(C)(C)c1ccc(C2C(C(=O)c3ccco3)=C(O)C(=O)N2CC2CCCO2)cc1 (stereo not drawn) returned NS3 helicase inh 37*, ABHD5-PLIN5 inh -6, A3G deaminase -8, core dimer inh 9, A3A deaminase -3, PRMT1 FP inh -2, NS3 helicase cf 10 and FID counter trip -13.
O=C(O)c1cc(N/N=C/C=C/c2ccccc2[N+](=O)[O-])ccc1Cl was read as NS3 helicase inh 43*, ABHD5-PLIN5 inh 7, A3G deaminase -6, core dimer inh -5, A3A deaminase 0, PRMT1 FP inh 2, NS3 helicase cf 52* and FID counter trip -3.
For O=[N+]([O-])c1c(C(Cl)Cl)nn(-c2ccccc2)c1N1CCOCC1 the results were NS3 helicase inh 58*, ABHD5-PLIN5 inh -6, A3G deaminase -5, core dimer inh 2, A3A deaminase -2, PRMT1 FP inh -3, NS3 helicase cf -13 and FID counter trip -12.
Screening COc1ccc(CNCc2cc3c(cc2[N+](=O)[O-])OCO3)cc1 returned NS3 helicase inh 40*, ABHD5-PLIN5 inh 5, A3G deaminase -2, core dimer inh -3, A3A deaminase 1, PRMT1 FP inh 14, NS3 helicase cf -13 and FID counter trip 11.
